A selection: hits, their analogues and other compounds. The true share with any hit is near 0.97%.
MDM2 E3 inh – blocks human Mdm2 ubiquitin ligase activity; signal enhancement, % at 5 µM; Q00987; 210,000 tested, 0.11% active; cell-based MDM2 ubiquitination luciferase reporter, 2 h; 0 = plate control, 100 = twice control, blank-subtracted;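 active = signal enhancement of 30% or more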;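 also: luminescence tracks abundance of the self-degrading MDM2-luciferase fusion protein; higher signal means inhibition of MDM2 E3 ligase activity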
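Material: Stable MDM2–luciferase fusion reporter cells | Amount: 2000 cells seeded into each well | Dosing: One concentration, 5 µM, with 0.2% DMSO | Incubation: 4 h cell settling then 2 h compound exposure, 37 °C | Measured by: Luciferase luminescence | Read-out basis: % enhancement relative to plate controls after blank subtraction | Benchmarks: Control and blank well means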
Beta2AR agonist – human beta-2 adrenergic receptor agonism by FAP; Am2.2-beta2AR cells, FAP receptor internalization, flow cytometry; response, % (no concentration beside the values); 340,000 tested, 0.43% active; AID 504454;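 active = response above a set limit, near 3 SD of response in nonfluorescent compounds, cut at about 42% in these data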
Target sequence (P07550 whole entry, looked up): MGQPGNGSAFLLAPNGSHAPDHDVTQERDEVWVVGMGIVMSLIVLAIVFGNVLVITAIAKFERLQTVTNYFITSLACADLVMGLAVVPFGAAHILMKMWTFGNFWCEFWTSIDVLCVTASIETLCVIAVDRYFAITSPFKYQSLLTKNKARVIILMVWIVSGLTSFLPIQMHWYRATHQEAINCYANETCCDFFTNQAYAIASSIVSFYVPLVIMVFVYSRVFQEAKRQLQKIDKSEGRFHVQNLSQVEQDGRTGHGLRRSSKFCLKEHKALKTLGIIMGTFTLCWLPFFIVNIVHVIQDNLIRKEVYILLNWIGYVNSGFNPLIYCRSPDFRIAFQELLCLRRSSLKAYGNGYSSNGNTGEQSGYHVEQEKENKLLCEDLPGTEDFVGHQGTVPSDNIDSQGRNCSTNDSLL
Dynein cargo inh – dynein cargo transport inhibition; AID 1381; z-score, hits read low; 3617.4 mouse cells, GR-EGFP nuclear translocation imaging; test concentration mostly 20 µM; stimulated with dexamethasone, 1 µM; active compounds read low; 220,000 tested, 0.47% active;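 active = plate z-score of nuclear minus cytoplasmic receptor signal below a set negative limit, without overly bright fluorescence or cell loss, cut at about -3.5 in these data, passing the limit was not always enough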;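 also: z-score of nuclear minus cytoplasmic ring GR-EGFP intensity difference per well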
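medium = tetracycline-free induction medium containing charcoal-stripped FBS | also added = 1.0 µM final dexamethasone stimulus | schedule = 48 h induction, 1 h compound, 30 min dex at 37 °C | technique = fixed, Hoechst-stained cells imaged at 10x for EGFP | measure = GR-EGFP nuclear translocation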
zVAD death inh – blocks zVAD induced death of L929 cells. L929 zVAD necroptosis rescue, ATP luminescence, 24 h; with zVAD 60 µM. viability rescue, % at 10 µM. 220,000 tested, 0.38% active;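 active = activation, scaled between plate controls, above about 75%, limit read from the data; inactive = activation under that limit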;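 also: 0% = zVAD with DMSO and 100% = DMSO alone without zVAD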
TNF death inh – TNF-alpha cell death inhibition in Jurkat FADD-/- cells; Jurkat FADD-/- TNF necroptosis rescue, ATP luminescence, 24 h; 0 = TNF only, 100 = no-TNF cells; activation (protection from cell death), % at 10 µM; 220,000 tested, 0.068% active;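 active = activation, meaning protection from cell death, of at least 50% relative to plate controls; inactive = activation below 50%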;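 also: necroptosis triggered by 40 ng/mL TNF-alpha added together with compound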
Dynein confirm – dynein cargo transport inhibition, confirmation. shares compounds with Dynein cargo inh. 1,000 tested, 69% active. 3617.4 GR-EGFP nuclear translocation imaging, dexamethasone-induced. calls only at 20 µM. AID 463116;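 active = inhibition of receptor movement into the nucleus at or above a set limit in both runs, with normal cell brightness and cell count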;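 also: dexamethasone at 1 µM final in well for 30 min; nuclear minus cytoplasmic GR-EGFP mean intensity difference in channel 2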
B2AR ag CP1 – agonists of human beta-2 adrenergic receptor. AID 540358. shares compounds with Beta2AR agonist. percent response (surface receptor), % at 10 µM. Am2.2-beta2AR cells, FAP surface receptor, flow cytometry; active compounds read low. 1,100 tested, 25% active;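 active = surface receptor percent response at or below 58%, roughly 3 SD from nonfluorescent compounds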
FAP fluor counter – counter-screen for beta-2AR agonists: fluorescence in Am2.2 cells | shares compounds with Beta2AR agonist | FAP fluorogen flow cytometry, fluorescence counterscreen; active compounds read low | calls only at 10 µM | 1,100 tested, under 10 active;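 active = percent response below a set limit in fluorescence channel 1 and below 50% in channel 8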
The depositor's hits bear a star; i = inactive; / = no result shown; + = active, no number.

SMILES	MDM2 E3 inh	Beta2AR agonist	Dynein cargo inh	zVAD death inh	TNF death inh	B2AR ag CP1	FAP fluor counter	others
CCOc1c(Cl)cc(CNC(C)C(O)c2ccccc2)cc1OC (centres undefined)	-2	7	0.3	3	5	107	i
CC1=CC(O)C(O)C2(C)C1CC1OC(=O)C(O)C3C(C)C(O)C4(O)OCC13C42 (centres undefined)	/	-31	/	/	/	/	/
O=C(CCc1nnc2ccc(NCc3ccc(F)cc3)nn12)N1CCC2(CC1)OCCO2	/	4	/	/	/	/	/
COc1cc(OC)c(OC)cc1CNCCc1ccc(OC)c(OC)c1	-15	-3	-0.17	0	6	/	/
Clc1ccc(CCC(Cn2ccnc2)Sc2c(Cl)cccc2Cl)cc1 (centres undefined)	/	17	/	/	/	/	/
CNCC(O)c1ccc(O)cc1 (centres undefined)	/	/	-0.32	1	1	/	/
O=C(Cc1ccccc1)NC(Cc1ccc(Cl)cc1)C(=O)O (centres undefined)	11	-3	-0.72	1	1	/	/
COC(=O)[C@]12OC[C@]34C([C@@H](O)[C@@H]1O)[C@]1(C)CC(=O)C(O)=C(C)[C@@H]1C[C@H]3OC(=O)[C@H](O)[C@@H]24 (some centres undefined)	-62	42*	-0.064	16	-14	64	i
COc1ccc(C(O)C(C)NC(C)C(O)c2ccc(OC)cc2)cc1 (centres undefined)	/	-1	/	/	/	123	i
O=C(Nc1ccccc1)c1c(O)c2c(n(Cc3ccco3)c1=O)CCCC2	-2	6	1.1	1	-1	/	/
COC(=O)C1=C(c2ccc(OCc3ccccc3)cc2)C[C@@H]2CC[C@H]1N2C(=O)NCc1ccc(OC)c(OC)c1	/	1	/	/	/	103	i
O=C1Nc2cc(C(=O)N3CCC4(CC3)OCCO4)ccc2S/C1=C\c1ccccc1	/	3	/	/	/	/	/
CCC[C@H](N[C@@H](CCC)[C@H](O)c1ccccc1)[C@H](O)c1ccccc1	/	-6	/	/	/	112	i
CC(CCc1ccccc1)NC(C)C(O)c1ccc(O)cc1 (centres undefined)	/	4	-0.039	-1	6	109	i
CCc1ccc(N2C(=O)NC(=O)/C(=C\C=C\c3ccco3)C2=O)cc1	/	71*	-3.9*	1	-20	/	/	Dynein confirm=+
COC(=O)C1=C(c2cc3ccccc3s2)C[C@@H]2CC[C@H]1N2C(=O)NCc1ccc(C(F)(F)F)cc1	/	74*	/	/	/	89	i
Cc1ccc(N2C(=O)NC(=O)/C(=C/C=C/c3ccco3)C2=O)cc1	-11	83*	-4.5*	1	-12	/	/	Dynein confirm=+
Cc1ccc(OP(=O)(NCc2ccccc2)Oc2ccc(C)cc2)cc1	-6	2	-0.25	2	2	/	/
O=S(=O)(F)c1ccc2nc(-c3cccc(Sc4ccccc4)c3)cc(Cl)c2c1	/	2	-0.11	-1	3	/	/
CCCNC(=O)N1[C@H]2CC[C@@H]1C(C(=O)OC)=C(c1ccc(-c3ccccc3)c(F)c1)C2	/	-4	/	/	/	/	/
CO[C@H]1[C@@H](OC)CC(OC2OC(CO)C(O)C(O)C2O)/C(=C\C#N)[C@@H]1O (some centres undefined)	/	2	1.4	2	1	/	/
CC(NCc1ccc(Cl)cc1)C(O)c1ccccc1 (centres undefined)	2	-5	-0.4	2	9	102	i
CC(Cc1ccc(O)cc1)NCC(O)c1ccc(O)c(O)c1 (centres undefined)	/	/	/	/	/	9.6*	i
Cc1cc(C)cc(N2C(=O)NC(=O)/C(=C\C=C\c3ccco3)C2=O)c1	17	59*	-4.5*	0	-7	/	/	Dynein confirm=+
CC(C(N)=O)N1CC(c2ccc(Cl)cc2)CC1=O (centres undefined)	-6	4	-1.1	0	0	/	/
SMILES	MDM2 E3 inh	Beta2AR agonist	Dynein cargo inh	zVAD death inh	TNF death inh	B2AR ag CP1	FAP fluor counter	others
CC(NCc1ccc(Cl)cc1Cl)C(O)c1ccccc1 (centres undefined)	7	-4	0.61	0	2	117	i
O=C1NC(=O)N(Cc2ccc(F)cc2)C(=O)/C1=C\C=C\c1ccco1	4	48*	-5.1*	-1	-25	/	/	Dynein confirm=+
CCCCC(CC)CNCC(O)c1ccccc1 (centres undefined)	-88	-11	-0.57	-1	1	/	/
COc1ccc(CNCCc2c(C)[nH]c3ccc(OC(F)(F)F)cc23)c(OC)c1	/	43*	/	/	/	81	i
COc1ccc(C(O)CNC(C)C)c(F)c1OC (centres undefined)	/	-13	/	/	/	116	i
COc1ccc(C(c2ccc(OC)cc2)C(Cl)(Cl)Cl)cc1	/	3	/	/	/	/	/
COC(=O)C1=C(c2ccc(OCc3ccccc3)cc2)C[C@@H]2CC[C@H]1N2C(=O)NCc1ccc(N(C)C)cc1	/	-4	/	/	/	/	/
CC(C)c1ccc(N2C(=O)NC(=O)/C(=C/C=C/c3ccco3)C2=O)cc1	-5	15	-0.068	0	-14	/	/
COc1cc(OC)c(OC)cc1CNC(C)C(O)c1ccccc1 (centres undefined)	-11	6	0.083	1	4	118	i
COC(=O)C1=C(c2cc3ccccc3s2)C[C@@H]2CC[C@H]1N2C(=O)NCC1CC1	/	7	/	/	/	/	/
COc1cccc(CN2CCCCC2c2cccnc2)c1 (centres undefined)	-2	-3	-0.39	0	0	/	/
CC(NCc1cccc(Cl)c1Cl)C(O)c1ccccc1 (centres undefined)	-9	-12	-0.31	1	0	109	i
Cc1nc2ccsc2c(=O)n1-c1ccccc1Cl	/	3	/	/	/	/	/
NCCc1ccc(OCc2ccccc2)c(OCc2ccccc2)c1	/	43*	/	/	/	100	i
COc1ccc(C[C@H]2NC[C@H](O)[C@H]2OC(C)=O)cc1	/	94*	/	/	/	28*	+
O=C1NC(=O)N(c2ccccc2)C(=O)/C1=C\C=C\c1ccccc1	26	35	-6*	0	-25	/	/	Dynein confirm=+
Cc1ccc(C(=O)N/C(=C\Cl)P(=O)(c2ccccc2)c2ccccc2)cc1	6	2	-0.2	0	0	/	/
Cn1c(O)c(C(=O)c2ccccc2Cl)c(=O)n(C)c1=O	-1	8	-0.15	0	0	/	/
Cc1ccsc1C(=O)C1CCCN(Cc2cnc(N)nc2)C1 (centres undefined)	-24	-12	-0.58	0	2	/	/
O=c1[nH]sc2cc(F)ccc12	-19	4	-4.9*	-1	-5	/	/	Dynein confirm=+
